Screens from PubChem.
Shown are actives, neighbours in structure and some others; about 1.5% of the full set was active somewhere.
aDG glyco act – activators of alpha-DG glycosylation, primary screen, uHTS, Pro5-aDG cells, AlphaScreen. alpha-DG glycosylation AlphaScreen (IIH6); 0% Pro5, 100% B10-LARGE cell signal. activation, % at 10 µM. actives 0.22% (n = 360,000). AID 624168, 2012;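 active = activation of at least 8% versus controls, or a plate z-score of at least 8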;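 also: Pro5 are CHO cells carrying HIG-tagged alpha-DG that lacks glycosylation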
NR1D1 modulator – modulators of Rev-erb alpha DNA binding, primary screen, biochemical, FITC-DNA, fluorescence polarization, uHTS | Rev-erbα–FITC-DNA binding, 90 min | activity, % at 10 µM | Nuclear receptor subfamily 1 group D member 1 (Homo sapiens), P20393 | actives 0.79% (n = 370,000);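 active = activity above about 14%, limit read from the data; passing the limit was not always enough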
CSN inh – inhibitors of CSN-mediated cullin deneddylation, primary screen, biochemical, fluorescence polarization, uHTS | COP9 signalosome complex subunit 5 (Homo sapiens), Q92905 | Purified CSN, SCF-Nedd8-OG deneddylation | inhibition, % at 12.5 µM | actives 0.38% (n = 360,000) | AID 651999, 2013;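 active = pattern-corrected inhibition above about 35%, with an unprinted fluorescence ratio check between 0.5 and 1.5, limit read from the data, passing the limit was not always enough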
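Assay system: Purified human Csn5 enzyme expressed in HEK293T cells | Amount: Enzyme 0.24 nM | Measured by: Fluorescence polarization readout | Medium: Tris/NaCl/DTT buffer, pH 7.5 | Compound dosing: One concentration, 12.5 µM, 0.25% DMSO | Times: 90 min incubation of compound, enzyme and substrate at room temperature | Control set: no-enzyme wells high, enzyme-with-substrate wells low | Read-out: % inhibition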
HNF4A DNA FP – change in binding of human HNF4A to DNA, primary screen, biochemical, fluorescence polarization, FITC-DNA; AID 1224865, 2016; activity change, % at 10 µM; actives 0.3% (n = 360,000); 1 h; Hepatocyte nuclear factor 4-alpha (Homo sapiens), P41235; in the data active = activity change above about 30%, passing the limit was not always enough
Target sequence (P41235 whole entry, looked up): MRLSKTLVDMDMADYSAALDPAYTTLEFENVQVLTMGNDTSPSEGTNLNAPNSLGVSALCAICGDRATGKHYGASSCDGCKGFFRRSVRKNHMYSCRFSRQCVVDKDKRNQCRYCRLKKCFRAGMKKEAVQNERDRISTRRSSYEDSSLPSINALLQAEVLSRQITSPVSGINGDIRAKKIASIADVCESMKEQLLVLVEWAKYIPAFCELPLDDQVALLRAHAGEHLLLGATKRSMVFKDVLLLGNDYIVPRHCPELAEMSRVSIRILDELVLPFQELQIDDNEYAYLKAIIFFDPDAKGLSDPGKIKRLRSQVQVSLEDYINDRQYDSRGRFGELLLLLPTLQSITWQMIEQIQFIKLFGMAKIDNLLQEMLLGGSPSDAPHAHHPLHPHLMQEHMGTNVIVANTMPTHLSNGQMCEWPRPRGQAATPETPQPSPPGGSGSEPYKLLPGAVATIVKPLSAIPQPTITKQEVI
A number is an active result; i = inactive; nt = no result given.

SMILES	aDG glyco act	NR1D1 modulator	CSN inh	HNF4A DNA FP
O=C1/C(=N\S(=O)(=O)c2cccs2)C([n+]2cccc(Cc3ccccc3)c2)=C([O-])c2ccccc21	3.6	nt	i	i
O=C(CCl)NCCN1C(=O)S/C(=C\c2cccnc2)C1=O	i	nt	62	i
CCOc1ccc(/C(CCC(=O)O)=N/NC(=S)NC(C)C)cc1	i	i	i	i
CCCC[C@H](C)C[C@H](O)/C=C/[C@H]1[C@H](O)CC(=O)[C@@H]1CCCC/C=C/C(=O)O	nt	i	nt	nt
O=C(c1ccccc1Cl)N1CCC(Oc2cccnc2)CC1	nt	i	nt	nt
COc1ccc(N(C(=O)c2ccncc2)S(=O)(=O)c2ccc(F)cc2)cc1	i	i	85	i
CCOC(=O)c1sc(NC(=O)/C=C/c2c(F)cccc2Cl)nc1C	i	i	i	34
COC(=O)[C@]12C[C@H](CC(=O)N3CCC(c4ccccc4)CC3)C(=O)N(Cc3ccc(Cl)cc3Cl)C1=C[C@H](C(C)(C)C)O[C@@H]2C	nt	i	nt	nt
Cc1cc(C)n(-c2nc3nonc3nc2Nc2cccc(C)c2C)n1	i	i	57.1	i
COc1ccc(-c2c(C#N)c(N)nc3sc(C(=O)c4ccc(C)cc4)c(N)c23)cc1	i	i	i	74.8
O=C(N/N=C/c1ccc([N+](=O)[O-])o1)c1cc(-c2ccc(-c3ccccc3)cc2)nc2ccccc12	i	i	i	i
Cc1cccc(C(=O)NC(=S)Nc2ccccc2C(=O)O)c1	i	i	78.5	i
O=C(N/N=C/c1cccnc1)/C(=C\c1cccs1)NC(=O)c1ccccc1	i	i	i	i
Cc1ccc(S(=O)(=O)N(C(=O)c2ccco2)c2cc3sc(=O)oc3c3ccccc23)cc1	6.6	i	i	i
O=C(c1ccccc1)N1CCC(Oc2cccnc2)CC1	nt	i	nt	nt
CCOC(=O)C1=CCN(S(=O)(=O)c2ccccc2)C1c1ccccc1 (stereo not drawn)	i	i	121.4	i
O=c1cc(-c2ccncc2)oc2c1ccc1ccccc12	i	i	i	i
COc1cc(CC(=O)Nc2sccc2C(N)=O)cc(OC)c1OC	i	i	i	34
Fc1ccc(-c2nnc(Cc3ccc(Cl)cc3)o2)cc1	i	i	i	61
O=C(Nc1nc2ncccn2c1-c1ccc(F)c(F)c1)C1CC1	nt	i	nt	nt
CCOC(=O)c1ccc(CNC(=O)CSc2nnc(-c3ccncc3)o2)cc1	i	i	i	i
COc1ccc(CNc2cccnc2Cl)cc1	i	i	i	i
O=C(O)c1cccc(-n2cccc2/C=C2/NC(=O)N(c3cccc(Cl)c3)C2=O)c1	i	i	35.1	i
CN1CCN(c2ccc(-c3cccc(NC(=O)COc4ccc(Cl)cc4Cl)c3)nn2)CC1	5.2	i	i	i
C[C@@H](CO)N(Cc1cn(Cc2ccccc2)nn1)S(=O)(=O)c1ccccc1Br	nt	i	nt	nt
SMILES	aDG glyco act	NR1D1 modulator	CSN inh	HNF4A DNA FP
Cc1ccc2cc(CN(C(=O)c3cccs3)c3ccccc3)c(=O)[nH]c2c1	i	i	i	i
COc1ccc([C@H]2OC(=O)C[C@H]2C(=O)N2CCCC2)cc1OC	nt	i	nt	nt
Cc1cc(=O)oc2cc(NC(=O)c3cccc(S(C)(=O)=O)c3)ccc12	i	i	i	i
Nc1nc(-c2ccc(Oc3ccccc3)cc2)c(CC(=O)O)s1	i	i	41.9	i
COC(=O)[C@]12C[C@H](CC(=O)N3CCCCC3)C(=O)N(CCC3=CCCCC3)C1=C[C@H](C1CCCC1)O[C@@H]2C	nt	i	nt	nt
Cn1c(N)c(-c2ccccc2)c2ccc([N+](=O)[O-])cc2c1=O	i	i	i	99
CC(=O)Nc1ccc(S(=O)(=O)NC2=C(N3CCN(Cc4ccccc4)CC3)C(=O)c3ccccc3C2=O)cc1	i	i	i	i
Cc1ccc(S(=O)(=O)N2[C@@H](c3ccc(Cl)cc3)C(C(=O)OC(C)(C)C)=CC[C@H]2c2ccc(Cl)c(Cl)c2)cc1	i	i	144.0	i
COc1cc(/C=C2\COC/C(=C\c3ccc(O)c(OC)c3)C2=O)ccc1O	i	i	i	i
COc1cccc2cc(-c3nc(-c4cccs4)cs3)c(=O)oc12	i	i	i	40.5
Cn1c(/C=C/c2ccc([N+](=O)[O-])o2)nc2ccccc2c1=O	i	nt	i	59
Cc1cccc(C)c1NC(=O)C1(C)CSCC(=O)N1Cc1ccco1 (stereo not drawn)	i	i	94.2	39.7
O=C(Nc1ccc(N2CCN(C(=O)c3ccc(Cl)cc3)CC2)cc1)c1ccc2c(c1)OCCO2	4.0	i	i	i
C#CCNC(=O)CSCc1nc(-c2ccc(OCC)cc2)oc1C	nt	i	nt	nt
O=C(O)CN1C(c2ccccc2O)Nc2ccc(Br)cc2C1c1ccccc1 (stereo not drawn)	i	i	i	i
Cc1ccc2c(c1)N(Cc1cccc(C#N)c1)C=NS2(=O)=O	i	i	99.7	i
Cc1ccc(Nc2nc(-c3ccc(C)cc3)c(CC(=O)O)s2)cc1	i	i	64.8	i
CSc1ccc(/C=C(\NC(=O)c2ccc(C)cc2)C(=O)Nc2cccc(C)c2)cc1	i	i	i	i
O=C(NC(=S)Nc1ccccn1)c1cncc(Br)c1	i	i	i	66
CCCCn1c2nc3ccccc3nc2c2c(=O)n(CCC)cnc21	i	i	i	i
COc1ccc(CN2CCN(Cc3c[nH]c4ccccc34)CC2)cc1OC	i	i	i	i
C=CCNC1=C(Cl)C(=O)c2ccccc2C1=O	9.7	i	i	i
O=C(CCOc1ccccc1)NCC(c1ccco1)N1CCCCC1 (stereo not drawn)	i	i	i	51
Cc1ccc(S(=O)(=O)N2CCOCC2)cc1C(=O)OCC(=O)NC1CCCCC1	i	i	i	i
Cc1ccc(S(=O)(=O)N2C[C@H]3[C@H]4C(=O)N(C5CCCCC5)C(=O)[C@H]4CC(=O)[C@H]3[C@@H]2c2ccccc2Cl)cc1	i	i	36	i
SMILES	aDG glyco act	NR1D1 modulator	CSN inh	HNF4A DNA FP
COc1c(C(C)(C)C)cc(S(=O)(=O)N2c3ccccc3C[C@H]2C)cc1C(C)(C)C	nt	i	nt	nt
O=c1oc2ccccc2cc1-c1nc(-c2cccs2)cs1	i	i	i	i
O=C(N/N=C/c1ccccc1F)c1cc2c(ccc3ccccc32)o1	i	i	i	39.2
COc1ccc(-n2c(O)c(/C=N/NS(=O)(=O)c3ccc(C)cc3)c3ccccc3c2=O)cc1OC	i	i	i	86.5
NC1=NC[C@H](Cc2ccccc2)N1CCc1cccc(F)c1	i	i	63.4	i
CC1=C/C(=C\C=C(C#N)C#N)N(C)c2ccccc21	i	i	i	71.3
NC1=C(Br)C(=O)c2ccccc2C1=O	3.9	i	i	i
